MrgX1 ag – activates human MrgX1 receptor signaling; Q96LB2; MrgX1-HEK293 cells, Fluo-4 calcium fluorescence, agonist mode; stronger effect = higher value; B-score at 10 µM; 0.44% of 310,000 active; AID 588627;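 active = calcium response B-score plate-corrected fluorescence ratio at least 3 library SD, with starting fluorescence B-score inside 5 SD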
Target sequence (Q96LB2 whole entry, looked up): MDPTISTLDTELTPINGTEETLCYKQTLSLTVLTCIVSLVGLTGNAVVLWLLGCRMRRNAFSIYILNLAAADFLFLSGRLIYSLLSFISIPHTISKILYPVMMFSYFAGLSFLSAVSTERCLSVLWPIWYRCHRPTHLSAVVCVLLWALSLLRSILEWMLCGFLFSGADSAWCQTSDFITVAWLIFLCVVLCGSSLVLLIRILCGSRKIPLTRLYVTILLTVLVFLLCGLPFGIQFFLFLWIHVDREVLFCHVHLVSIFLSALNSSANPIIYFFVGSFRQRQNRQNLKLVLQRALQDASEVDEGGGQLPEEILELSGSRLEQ
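Material – MrgX1-expressing HEK293 cells · Input – 15,000 cells seeded per well · Dosing – compound as first of three additions · Times – overnight seeding, then 1 h dark dye loading · Measured by – kinetic Fluo-4 NW fluorescence of intracellular calcium · Read-out – B-scored fluorescence response ratio · Benchmarks – positive and negative control wells on each plate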
RGS4 inh – human RGS4 inhibition; P49798; HEK293 M3R/RGS4 inducible, Fluo-4 calcium flux; stronger effect = higher value; triggered by carbachol at its EC20; B-score at 10 µM; 0.45% of 310,000 active; AID 463165;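 active = B-score, a plate-corrected calcium signal, over three deviations above library mean, with baseline fluorescence within five deviations of library mean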;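 note: RGS4 expression induced by doxycycline in cells with stable M3 receptor; B-score is computed from the integrated fluorescence ratio over baseline after carbachol; higher B-score means a larger calcium signal and so more RGS4 inhibition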
Target sequence (P49798 whole entry, looked up): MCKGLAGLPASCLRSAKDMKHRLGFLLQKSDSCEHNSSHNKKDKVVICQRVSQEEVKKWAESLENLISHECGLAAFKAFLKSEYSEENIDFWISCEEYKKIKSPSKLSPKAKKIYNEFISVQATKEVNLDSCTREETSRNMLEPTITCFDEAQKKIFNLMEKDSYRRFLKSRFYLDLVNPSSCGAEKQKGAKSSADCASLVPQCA
MrgX1 antag – antagonists of human MrgX1 receptor | B-score at 10 µM | 1.3% of 310,000 active | MRGX1-HEK293 calcium flux, Fluo-4, BAM8-22 antagonism; stronger effect = lower value;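 active = calcium-response B-score plate-corrected more than 3 library SD below zero, starting fluorescence within 5 deviations, no agonist response on first addition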;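 note: peak minus trough fluorescence over baseline after final BAM8-22 challenge near maximal dose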
RGS4 pot – potentiators or activators of RGS4; HEK293 M3R/inducible RGS4, carbachol calcium flux Fluo4; stronger effect = lower value; B-score at 10 µM; AID 463111; 0.92% of 310,000 active;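 active = B-score of the integrated calcium signal more than 4 SD below the library mean, with starting fluorescence not abnormally high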;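 note: negative B-score means reduced calcium response which marks RGS4 activation or potentiation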
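Material: M3R-expressing HEK293 line, RGS4 induced by doxycycline | Schedule: Overnight RGS4 induction, 30 min dye load 37 °C, 20 min compound RT | Measured by: Fluo4 fluorescence kinetic imaging of calcium | Read-out: Integrated calcium ratio converted to B score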
MrgX1 PAM – human MrgX1 positive allosteric modulation, primary screen; Q96LB2; MrgX1-HEK293, Fluo-4 calcium flux, FDSS; stronger effect = higher value; B-score at 10 µM; 0.63% of 310,000 active; AID 588675;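 active = plate-corrected calcium response at least 3 library SD above typical, normal starting fluorescence, not activating the receptor alone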;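 note: compound read alongside a low EC10 to EC30 dose of BAM8-22 agonist; peak minus trough fluorescence over baseline measured at the second addition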
MrgX1 antag conf – reconfirmed antagonist of human MrgX1 receptor signaling. shares compounds with MrgX1 antag. MrgX1-HEK293, BAM8-22 calcium flux, Fluo-4; stronger effect = lower value. remaining BAM8-22 calcium response % of control (stronger effect = lower value), % at 10 µM. 19% of 2,300 active. AID 602420;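 active = remaining agonist calcium response no higher than 100% minus 3 SD of agonist-only control wells, with starting fluorescence near control levels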;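 note: agonist BAM8-22 given at a near maximal EC90 to ECmax level; peak minus minimum fluorescence divided by baseline after agonist addition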
HEK293 Ca flux – counter-screen for MrgX1 antagonists: effect in parental HEK293 cells; 2% of 4,000 active; Fluo-4 calcium fluorescence, FDSS; shares compounds with MrgX1 antag; fluorescence ratio F(max-min)/F0 at 10 µM;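 active = duplicate-averaged calcium fluorescence ratio at least three times the standard deviation of buffer wells, a nonspecific response in parental cells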
HEK293 Ca counter – activity in parental HEK293 cells without MrgX1; parental HEK293 calcium flux, Fluo-4 fluorescence ratio; stronger effect = higher value; shares compounds with MrgX1 antag; fluorescence ratio F(max-min)/F0 at 10 µM; 0.4% of 4,000 active;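 active = calcium fluorescence ratio, averaged over duplicates, at least 3 SD of the buffer-well ratio, meaning a nonspecific response in receptor-free cells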;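 note: untransfected parental HEK293 lacking MrgX1 used as counterscreen for MrgX1 allosteric activators; fluorescence change taken during the second addition on a kinetic imager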
HEK293 Ca cntr2 – activity in parental HEK293 cells lacking MrgX1 receptor; shares compounds with MrgX1 antag; Fluo-4 calcium fluorescence (FDSS); stronger effect = higher value; fluorescence ratio F(max-min)/F0 at 10 µM; 8.7% of 4,000 active; AID 624115;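 active = calcium fluorescence ratio at least three times the spread of buffer wells, meaning a non-specific response in parental cells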
The depositor's hits bear a star; i = inactive; · = no result given. Most compounds without a hit are left out; they make up all but 3.5% or so of the library.

SMILES	MrgX1 ag	RGS4 inh	MrgX1 antag	RGS4 pot	MrgX1 PAM	MrgX1 antag conf	HEK293 Ca flux	HEK293 Ca counter	HEK293 Ca cntr2
O=C(OCn1nnc2ccccc2c1=O)C1CCCCC1	i	i	-10.3*	i	i	i	i	i	i
O=C(CN1C(=O)NC2(CCCCC2)C1=O)N1CCN(S(=O)(=O)c2ccccc2)CC1	i	i	-5.48*	i	i	i	i	i	i
COc1ccc(NC(=O)CCOc2ccccc2C)cc1S(=O)(=O)N1CCCCC1	i	i	-5.39*	i	i	i	i	i	i
CCOC(=O)c1nn(-c2ccc3c(c2)CCN3C(C)=O)cc1O	i	i	i	i	i	·	·	·	·
CC(C)CCNC(=O)c1cc(-c2ccncc2)nc2ccc(S(=O)(=O)N3CCOCC3)cc12	i	i	-8.29*	i	i	i	i	i	i
O=C(COc1cc(O)c2c(=O)c3ccccc3oc2c1)OCc1ccccc1	i	i	i	i	i	·	·	·	·
CC1(C)CC(NCc2ccncc2)CC(C)(C)N1	i	i	-9.66*	i	i	85.6%*	i	i	i
COc1cccc(-c2nn(-c3ccccc3)cc2CN2CCCO2)c1	i	i	i	i	i	·	·	·	·
OCC(O)CN1CCCC1 (stereo not drawn)	i	i	i	i	i	·	·	·	·
O=S(=O)(NCCN1CCCC1)c1ccc(Cl)cc1	i	i	-4.76*	i	i	i	i	i	i
O=S(=O)(c1ccc(F)cc1)N1CCC(N2CCCCCC2)CC1	i	i	-11*	i	i	i	i	i	i
CC(C)CCn1c(N2CCc3ccccc3C2)nc2c1c(=O)[nH]c(=O)n2C	i	i	-5.03*	i	i	i	i	i	i
CCOC(=O)c1c[nH][nH]c1=O	i	i	i	i	i	·	·	·	·
COc1ccccc1CNC(=O)c1cc(C)nn1-c1ccccc1	i	i	i	i	i	·	·	·	·
O=C(Nc1cccc(Cl)c1)C1CCCCC1	i	·	-5.39*	·	i	i	i	i	i
C=CCOC(=O)C1=C[C@@H](C2CCCCC2)C[C@@H](OCc2ccc(CO)cc2)O1	i	i	i	i	i	·	·	·	·
COc1cc(OC)c(/C=N/NC(=O)Cn2nc([N+](=O)[O-])cc2C)c(OC)c1	i	i	i	i	i	·	·	·	·
CC1(C)C[C@@H](O)CC2(C1)C[C@]1(C)CC(O)[C@H]2C(C)(C)C1 (stereo partly drawn)	i	i	i	i	i	·	·	·	·
CCn1cnc2cc(NCc3ccc(C)cc3)ccc21	i	i	-4.59*	i	i	i	i	i	i
Cc1ccc(-c2nc(=S)c3c(n2CC2CCCO2)CC(C)(C)OC3)cc1 (stereo not drawn)	i	i	i	i	i	·	·	·	·
Cc1ccc(SCC(=O)Nc2ccc(-c3nc4ccccc4[nH]3)cc2)cc1	i	i	i	i	i	·	·	·	·
COc1ccc(NC(=O)c2cccnc2N2CCCC2)cc1	i	i	-8.59*	i	i	i	i	i	46.6*
COc1ccc(CNC(=O)OCCN2CCN(Cc3ccccc3)CCC2=O)cc1	i	i	-4.85*	i	i	i	i	i	i
CC1CCCN(C(=O)Nc2ccc(Br)cc2Cl)C1 (stereo not drawn)	i	i	i	i	i	·	·	·	·
CCOc1ccc(C(=O)CCC(=O)Nc2ccc(C)cn2)cc1	i	i	-5.67*	i	i	81.5%*	i	i	i
SMILES	MrgX1 ag	RGS4 inh	MrgX1 antag	RGS4 pot	MrgX1 PAM	MrgX1 antag conf	HEK293 Ca flux	HEK293 Ca counter	HEK293 Ca cntr2
COc1ccc(C(=O)COC(=O)Cc2n[nH]c(=O)c3ccccc23)c(OC)c1	i	i	-8.16*	i	i	i	i	i	i
O=C(NCCC1CCCCN1S(=O)(=O)c1ccc(F)cc1)C(=O)NCC1CCCO1 (stereo not drawn)	i	i	-5.99*	i	i	i	i	i	i
CSCCC(C(=O)OCC(=O)c1ccc(C)c(C)c1)N1C(=O)c2cc(Cl)c(Cl)cc2C1=O (stereo not drawn)	i	i	-5.16*	i	i	i	i	i	i
COc1cc(C2NC(=O)NC(C)=C2[N+](=O)[O-])cc(OC)c1OC (stereo not drawn)	i	i	i	i	i	·	·	·	·
Cc1cccc(-c2nc(CSCC(=O)N3CCN(c4ccccn4)CC3)c(C)o2)c1	i	i	-8.03*	i	i	58.1%*	i	i	i
CCC(C)(C)n1nnnc1C(c1cc2cc3c(cc2[nH]c1=O)OCO3)N1CCCCC1 (stereo not drawn)	i	i	-5.86*	i	i	i	i	i	i
COc1ccc(Cl)cc1N1C(=O)c2cccnc2C1=O	i	i	i	i	i	·	·	·	·
CN(C(=O)CNC(=O)c1ccc(Br)o1)C1CCCCC1	i	i	i	i	i	·	·	·	·
CSC1=NCCN1C(=O)c1c(-c2ccccc2Cl)noc1C	i	i	-6.87*	i	i	i	i	i	i
O=C(CS(=O)(=O)c1c[nH]c2ccccc12)NC1CCCCC1	i	i	-10.4*	i	i	i	i	i	i
O=C(COc1ccc(Cl)cc1Cl)N1CCN(c2ccccn2)CC1	i	i	i	i	i	·	·	·	·
O=C(NCCCN1CCCC1)c1ccc2c(c1)N(Cc1cccc(Cl)c1)C(=O)c1ccccc1S2=O (stereo not drawn)	i	i	i	i	i	·	·	·	·
CC(/C=C1\SC(=S)N(NC(=O)c2ccc(C)cc2)C1=O)=C\c1ccccc1	i	i	i	i	i	·	·	·	·
COc1cc2c(cc1OC)C(C)N(C(=O)c1cc(C)on1)CC2 (stereo not drawn)	i	i	-6.29*	i	i	85.0%*	i	i	i
O=C1CCc2cc(S(=O)(=O)N3CCCCC3)cc3c2N1CC3	i	i	i	i	i	·	·	·	·
